The values that follow come from PMC2931272 (Antiviral chemistry & chemotherapy, 2009).

Data set [1] is described as follows: Stability of prodrug / conversion to cyclopropavir in mouse plasma. In kind it is in vitro ADME. Conditions: for First order rate constant of conversion to cyclopropavir (5) / half live of conversion to cyclopropavir (5): 50 μM. Summed up:
(§1)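 Blood was drawn by cardiac puncture from anaesthetised male Swiss-Webster mice into EDTA(K3) and iced; plasma was spun 10 min at 1100 × G, 4°C. Blood or plasma was spiked from a DMSO stock to a 50 μM final and held at 0°C (ice water) or 37°C. A no-incubation control was processed straight after spiking. Timed aliquots were frozen (blood first spun 2200 × G, 5 min, 4°C). Prodrug and parent were measured by HPLC, UV.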

Data set [2] is described as follows: Stability of prodrug / conversion to cyclopropavir in mouse whole blood. In kind it is in vitro ADME. Conditions: for First order rate constant of conversion to cyclopropavir (5) / half live of conversion to cyclopropavir (5): 50 μM. Summed up: as §1
Data set [3] can be described thus: Visual cytotoxicity in uninfected HFF's used in plaque reduction assays. Conditions: human, uninfected human foreskin fibroblasts (HFF). The data set is classed as cell-based.
Data set [4] can be described thus: Pharmacokinetics after IV bolus dosing of prodrug. The data set is classed as in vivo. Particulars: mice, IV 24.6 mg/kg prodrug.
Data set [5] is described as follows: Kinetics of hydrolysis at pH 7.0. In kind it is physicochemical. Conditions: phosphate buffer.
Data set [6] is described as follows: Cytotoxicity by neutral red assay in HFF. Conditions: human, human foreskin fibroblasts (HFF). The data set is classed as cell-based.
The conditions of data set [7]: pH 7.08, 37 °C; cited from earlier work.
The mark [8] stands for this setting: analyte prodrug (6), two compartments model.

Molecules are shown by their SMILES. Bounds are passed on as bounds.

As for `CC(C)[C@H](N)C(=O)OCC1(CO)C/C1=C/n1cnc2c(=O)[nH]c(N)nc21.Cl` (mixture of isomers) [Valcyclopropavir (6), (Z)-9-{[2-Hydroxymethyl-2-(L-valyloxymethyl)cyclopropylidene]methyl}guanine Hydrochloride], the “First order rate constant of conversion to cyclopropavir (5)” value in data set [1] (0°C) is 0.0010 min.^−1; in data set [1] (37°C), 0.0172 min.^−1; in data set [2] (mouse whole blood, 0°C), 0.0005 min.^−1; in data set [2] (mouse whole blood, 37°C) it was 0.0087 min.^−1. In addition, the “half live of conversion to cyclopropavir (5)” value is 727 min in data set [1] (0°C); 40.4 min in data set [1] (37°C); 1310 min in data set [2] (mouse whole blood, 0°C); 80 min in data set [2] (mouse whole blood, 37°C). For the same molecule, the “conversion of valcyclopropavir (6) to cyclopropavir (5), no incubation” value amounted to 3.7% in data set [1] (processed immediately after spiking) and 9.0% in data set [2] (mouse whole blood, processed immediately after spiking). Further, the half-life at 50 μM in data set [2] (male, Swiss-Webster, mouse, whole blood) was 22 h. Further, the half-maximal cytotoxic concentration (CC50) in data set [3] is over 100 µM; in data set [6], over 300 µM. Also, the “Rate constant of distribution phase, α” value in data set [4] (setting [8]) was 0.25 min.^−1. Besides, the “Rate constant of elimination phase, β” value in data set [4] (setting [8]) amounted to 0.00263 min.^−1. Further, in data set [4] (setting [8]), the “Volume of main compartment, V” value is 0.0753 L/kg. Moreover, the AUC in data set [4] (male, Swiss-Webster, mouse, plasma, iv, 24.6 mg/kg, Area under the curve, AUC, analyte prodrug (6), single compartment first order elimination model) was 1020 ng·h/mL. The clearance in data set [4] (male, Swiss-Webster, mouse, plasma, iv, 24.6 mg/kg, Clearance (Cl), analyte prodrug (6), single compartment first order elimination model) came out at 402 mL/min. Moreover, the half-life in data set [4] (male, Swiss-Webster, mouse, plasma, iv, 24.6 mg/kg, Half-life, T1/2, analyte prodrug (6), single compartment first order elimination model) is 2.68 h. In addition, the half-life at 2.25 mM in data set [5] is 22.5 h.

Regarding `Nc1nc2c(ncn2/C=C2/CC2(CO)CO)c(=O)[nH]1` [Cyclopropavir (5)], the CC50 was over 100 µM in data set [3] and over 380 µM in data set [6].

For `Nc1nc(O)c2ncn(COC(CO)CO)c2n1` [Ganciclovir, reference compound], the CC50 in data set [3] and in data set [6] was over 100 µM in each case.

Turning to `CC(C)[C@H](N)C(=O)OCC(CO)OCn1cnc2c(=O)nc(N)[nH]c21` (stereo partly shown) [valganciclovir (2)], the half-life of hydrolysis in data set [7] is 11 h.
